Results: ChEMBL document CHEMBL1126885, “Alkylpurines as immunopotentiating agents. Synthesis and antiviral activity of certain alkylguanines” (1993)

tested on: Semliki Forest virus; assay: In vivo antiviral protection against lethal Forest virus (SFV) infection at dosage of 200 mg/kg tested in 12 mice; type: functional
Summary of the method: (§1)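 Female Swiss Webster mice, about 20 g, in groups of 12. Compound or placebo was dissolved in 2% aqueous sodium bicarbonate and given intraperitoneally 24 and 18 h before a lethal SFV challenge (10 LD50, pretitrated in mice). Treatment lasted 1 day. Survival was followed for 21 days, and survivor numbers were compared with placebo by two-tailed Fisher exact test.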

Structure (SMILES) | Activity
CCCCCCCCn1c(Br)nc2c(O)nc(N)nc21 | 3
CCCCCCCCn1cnc2c(O)nc(N)nc21 | 1
CCCCCCn1c(Br)nc2c(O)nc(N)nc21 | 4
CCCCCCn1cnc2c(O)nc(N)nc21 | 12
CCCCCCCn1c(Br)nc2c(O)nc(N)nc21 | 1
CCCCCCn1c(S)nc2c(O)nc(N)nc21 | 1
CCCCCn1cnc2c(O)nc(N)nc21 | 8
Nc1nc(O)c2ncn(C3CCCC3)c2n1 | 0
CCCCCCn1c(=O)n(C)c2c(O)nc(N)nc21 | 11
Nc1nc(O)c2ncn(C3CCCCC3)c2n1 | 0
CCCCn1c(Br)nc2c(O)nc(N)nc21 | 6
CCCCn1cnc2c(O)nc(N)nc21 | 10
CCn1cnc2c(O)nc(N)nc21 | 1
CCCCCn1c(Br)nc2c(O)nc(N)nc21 | 8
CCCn1cnc2c(O)nc(N)nc21 | 2
CCCCCn1c(S)nc2c(O)nc(N)nc21 | 8

tested on: Semliki Forest virus; assay: In vivo antiviral protection against lethal Forest virus (SFV) infection at dosage of 100 mg/kg tested in 12 mice; type: functional; summary of the method: as §1

Structure (SMILES) | Activity
C[C@]1(CO)OC(n2c(=O)sc3c(O)nc(N)nc32)[C@H](O)[C@@H]1O (some centres not stated) | 11
CCCCCCn1c(O)nc2c(O)nc(N)nc21 | 1
Nc1nc(O)c2ncn(CCCCCCO)c2n1 | 2
CCCCCCn1c(Cl)nc2c(O)nc(N)nc21 | 7
CCCCCCn1c(C)nc2c(O)nc(N)nc21 | 0
CCCCCCn1c(S)nc2c(S)nc(N)nc21 | 0
N#CCCCCCn1cnc2c(O)nc(N)nc21 | 5
CCCCCCn1c(CC)nc2c(O)nc(N)nc21 | 3
C=CCSc1nc2c(O)nc(N)nc2n1CCCCCC | 6
C=CCn1c(=S)n(CCCCCC)c2nc(N)nc(O)c21 | 8
Nc1nc(O)c2nc(Br)n(CCCCCCO)c2n1 | 2
